HSV replic up – HSV replication enhancement; hit rate 0.005% among 220,000; HSV replication augmentation in cells, fold increase; maximum fold increase; AID 1956; in the data active means maximum fold increase above about 1.5; tested in PC3 cells
L major viab – Leishmania major promastigote growth inhibition; inhibition, % at 10 µM; hit rate 9% among 200,000; Leishmania major promastigotes, resazurin fluorescence viability; AID 1063; in the data active means inhibition above about 50%;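 further: promastigotes grown with compound for 44 hours at 28 °C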
b-catenin transl – beta-catenin nuclear translocation modulation. nuclear translocation activity, % at 5 µM. HeLa beta-catenin nuclear translocation, immunofluorescence imaging. AID 1665. hit rate 0.3% among 190,000;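 active means nuclear translocation activity above 50% at 5 µM, with a well cell count of 50 or more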;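 further: per-cell ratio of nuclear to cytoplasmic median beta-catenin stain intensity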
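System: HeLa cells, endogenous beta-catenin; compound dosing: 5 µM primary single dose, 0.1% DMSO, 0.02–20 µM confirmation series; incubation: 24 h compound exposure at 37°C, 5% CO2; signal: beta-catenin immunofluorescence imaging with DAPI; evaluation: % activation, nuclear-to-cytoplasmic median beta-catenin signal ratio per cell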
MT stabilize HCS – microtubule stabilizers in HeLa cells; HeLa tubulin immunostaining HCS, 24 h; share of cells brighter than vehicle mean+2SD; % tubulin-high responders, % at 10 µM; hit rate 0.83% among 200,000; AID 2205;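 active means plate Z-score above 3 for both tubulin-high and condensed-nucleus cell shares, with cell loss under 80%, at 10 µM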;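 further: anti alpha tubulin signal scored within the nucleus-defined area of each cell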
Dynein cargo inh – dynein cargo transport inhibition; 3617.4 mouse cells, GR-EGFP nuclear translocation imaging; test concentration mostly 20 µM; stimulated with dexamethasone, 1 µM; stronger effect = lower value; z-score, hits read low; hit rate 0.47% among 220,000;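 active means plate z-score of nuclear minus cytoplasmic receptor signal below a set negative limit, without overly bright fluorescence or cell loss, cut at about -3.5 in these data, passing the limit was not always enough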;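 further: z-score of nuclear minus cytoplasmic ring GR-EGFP intensity difference per well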
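Medium: Induction medium lacking tetracycline, stripped serum | Probe or stimulus: 1.0 µM final dexamethasone stimulus | Schedule: 48 h induction, then 1 h compound, then 30 min agonist, 37 °C | Signal: Automated 10x imaging of fixed Hoechst-stained cells | Evaluation: Per-cell GR-EGFP intensity, nucleus versus surrounding cytoplasmic ring, well-averaged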
Hits are given with their value; . = inactive; / = no result shown. The list is not random: actives were taken first. Their share in the collection is about 8.9%.

SMILES	HSV replic up	L major viab	b-catenin transl	MT stabilize HCS	Dynein cargo inh
c1ccc(-c2ccc(C(c3ccccc3)n3ccnc3)cc2)cc1 (centres undefined)	.	97.8	.	.	.
Cc1[nH]c2ccccc2c1/C=N/NC(=O)c1cccc([N+](=O)[O-])c1	/	.	.	.	.
CNC(=O)COC(=O)c1ccc(Cl)c(S(=O)(=O)N2CCCC2)c1	.	.	.	.	.
CCc1nc(NCc2ccc3c(c2)OCO3)c2oc3ccccc3c2n1	.	72	.	.	.
CC(C)C(NC(=O)c1ccccc1)C(=O)OCc1cc([N+](=O)[O-])cc2c1OCOC2 (centres undefined)	.	.	.	.	.
Nc1cc(-c2cccc(Br)c2)nn1Cc1ccccc1	.	.	.	.	.
CCCCOC(=O)Nc1ccc(C(=O)OC)cc1	.	.	.	.	.
Cc1ccc(S(=O)(=O)CCN2C=CC(C(F)(F)F)=NCC2)cc1	.	/	.	/	.
O=[N+]([O-])c1ccc(Sc2cccc3cccnc23)cc1	/	.	/	.	.
O=C(CSc1nc2ccccc2c(=O)n1CCCN1CCOCC1)Nc1cccc(S(=O)(=O)N2CCCCCC2)c1	.	74	.	.	.
OCCC1CN(C2CCN(c3ccccc3F)CC2)CCN1Cc1ccccc1 (centres undefined)	.	80.3	.	.	.
COc1ccc(OC)c(-c2cc(C3CCN(c4cc(Cl)nc(N)n4)CC3)[nH]n2)c1	/	100	/	.	.
CCOC(=O)C1=C(c2ccccc2)Nc2ncnn2C1c1cc(OC)cc(OC)c1OC (centres undefined)	.	92	.	.	.
CC(=O)O/N=C/c1c(N2CCOCC2)n(C)c2ccccc12	.	99	/	.	.
CCCCNC(=O)C1c2cc(OC)c(OC)cc2C(=O)N(C)C1c1cccs1 (centres undefined)	.	.	/	.	.
CC1CC(=O)c2c(cc3c(-c4c(O)cc(O)c5c(O)c6c(cc45)OC(C)CC6=O)c(O)cc(O)c3c2O)O1 (centres undefined)	.	.	.	32	.
CCC(C)NC(=O)Nc1ccc(F)c(Cl)c1 (centres undefined)	.	96	.	.	.
Cc1cc(N/N=C/c2c[nH]c3ccccc23)c2ccccc2n1	.	.	.	.	.
COc1cccc(C2C(=O)N(C3CCCCC3)CC(=O)N2Cc2ccc(F)cc2)c1 (centres undefined)	.	53	/	.	.
COc1cccc2[nH]c3c(N4CCCCC4)ncnc3c12	.	96	.	.	.
O=C(/C=C/c1ccc(-c2ccccc2[N+](=O)[O-])o1)c1ccco1	.	59	.	.	.
CCOC(=O)c1ccc(-n2ccnc2)c(NC(=O)c2ccc(Cl)cc2)c1	.	81	/	.	.
COc1c2ccoc2c(OC)c2oc(=O)ccc12	.	/	.	/	.
CC1CCN(CCCCOc2ccc(C(=O)c3ccccc3)cc2)CC1	.	99.1	/	.	.
Clc1ccc(OCCCNCc2ccccc2)c(Br)c1	.	91	.	.	.
SMILES	HSV replic up	L major viab	b-catenin transl	MT stabilize HCS	Dynein cargo inh
Cc1ccccc1OC1C(=O)N(CC2CCCO2)C1c1ccc2c(c1)OCO2 (centres undefined)	.	.	.	.	.
Cc1ccc(NC(=O)CCNC(=O)c2ccc([N+](=O)[O-])cc2)cc1S(=O)(=O)N(C)C	.	.	.	.	.
O=C(COc1ccccc1Br)c1ccc(O)cc1O	.	.	.	.	.
O=C(/C=C/c1ccc(Br)cc1)Nc1ccc(S(=O)(=O)Nc2ncccn2)cc1	.	51.9	.	.	.
Cc1nc2ccc(-c3nc4cc(N)ccc4o3)cc2[nH]1	.	53	.	.	.
CN(C(=O)c1cccs1)c1ccc(OCC(=O)Nc2ccc(C(=O)O)cc2)cc1	.	/	.	/	.
O=c1[nH]c(SCc2ccc(Cl)cc2)nc2ccccc12	.	.	.	.	.
Nc1ccc(C(=O)OCC(=O)Nc2ccc3c(c2)OCO3)cc1[N+](=O)[O-]	.	69	/	.	.
C=CCn1c(=N)n(CC(=O)c2ccc(Br)s2)c2ccccc21	.	97.2	.	.	.
CNc1nc(Oc2ccc(=O)n(C)n2)nc(N2CCOCC2)n1	.	.	.	.	.
C/C(N)=C(/C#N)C(=O)CSc1nnc(Nc2cccc(C)c2)s1	.	76	.	.	.
CCOC(=O)c1ccc(NC(=O)Nc2ccc(OC)c(OC)c2)cc1	.	58	.	.	.
COc1ccc(N2C(=O)CC(N3CCN(c4ccc(C(=O)c5cccnc5)cc4)CC3)C2=O)cc1 (centres undefined)	.	.	/	.	.
Cc1cccc(NC(=O)CN2C(=O)N/C(=C/c3cc(C)n(C(C)C)c3C)C2=O)c1	.	.	/	.	.
CCN(CC)S(=O)(=O)c1ccc(-c2nnc(SCC(=O)N3c4ccccc4CC3C)n2CC)cc1 (centres undefined)	.	90.6	.	.	.
Cc1c(NC(=S)N/N=C/c2ccc(O)cc2)c(=O)n(-c2ccccc2)n1C	.	.	.	.	.
O=C(N1CCCCC1)N1CCCN(C(=O)N2CCCCC2)CC1	.	.	.	.	.
O=C(CNC(=O)c1ccccc1O)N/N=C/c1cc(Br)ccc1OC(=O)/C=C/c1ccco1	.	68.2	.	.	.
COC(=O)c1c(C)oc2ccc(NS(=O)(=O)c3cccs3)cc12	.	.	.	.	.
COc1ccc(N/C(=N\c2nc(C)cc(C)n2)NC(C)=O)cc1OC	.	.	.	.	.
CCOc1ccc(-n2nnnc2SCC(=O)c2ccccc2)cc1	.	.	.	.	.
Cc1cc(C)n(-c2ccc(C(=O)OCC(=O)NCc3ccc(Cl)cc3)cc2)n1	.	.	.	.	.
COC(=O)c1c(NC(=O)COC(=O)c2ccc(C)s2)sc2c1CCCCC2	.	.	.	.	.
COc1ccc(N2CCN(CC(=O)Nc3c(C)cc(C)cc3C)CC2)cc1	.	78.9	.	.	.
C=CCn1c(SCC(=O)NC(=O)c2cccc([N+](=O)[O-])c2)nnc1-c1ccccc1F	.	.	.	.	.
SMILES	HSV replic up	L major viab	b-catenin transl	MT stabilize HCS	Dynein cargo inh
Cc1nn(-c2ccccc2)c(C)c1/C=N/NC(=O)c1cc(-c2cccs2)[nH]n1	.	.	162.0	8.9	.
CN(C)CCCOC(=O)c1sc2ccccc2c1Cl	.	58.8	.	.	.
O=S(=O)(NC1CCc2ccccc21)c1ccc(S(=O)(=O)N2CCCC2)cc1 (centres undefined)	.	71.8	.	.	.
O=C(COC(=O)C1CC1)NC(=O)NCc1ccccc1	.	.	.	.	.
Cc1ccc(C(=O)CC(=O)c2cc(Cl)ccc2O)cc1	.	99	.	.	.
Cc1nc(NCC2CCCO2)c2nnn(Cc3ccccc3)c2n1 (centres undefined)	.	.	.	.	.

High-throughput results from PubChem BioAssay.
